Common to all, as to format: functional
Experiment [1] concerns Mus musculus. In words: Neuroprotective activity in C57BL/6 mouse model of transient middle cerebral artery occlusion-induced ttransient focal cerebral ischemia assessed decrease in motor deficit by measuring improvement in grip strength at 1.5 to 2 mg/kg, ip measured after 48 hrs post dose by grip strength Test. More on the design: scale not given: the % may be the effect or the level left. An outline of the steps:
(§1)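 Male C57BL/6 mice (9–12 weeks) under isoflurane. Distal MCA compressed 60 min with a needle, occlusion confirmed by laser-Doppler; buprenorphine given sc. Compound given ip at reperfusion onset. Grip strength recorded at 24 and 48 h versus presurgery. Infarct area/volume measured at 48 h from TTC-stained 1 mm coronal sections. n = 8 per group.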

Experiment [2] in a line: Neuroprotective activity against oxygen-glucose deprivation-induced cell death in Sprague-Dawley rat primary neuronal cells assessed as cell viability at 10 uM treated at onset of recovery period and measured at 24 hrs of recovery by MTT assay relative to control. To be noted: Primary neuron, read-out: Activity. The procedure, abridged: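 Rat cortical neurons from E16–17 Sprague-Dawley embryos, used at 6–7 days in serum-free medium. OGD: glucose-free medium bubbled with 95% N2/5% CO2, <0.1% O2, 6.5% CO2, 37 °C, 4 h. Compound added at start of 24 h normoxic recovery. Viability by MTT (0.2 mg/mL, 1.5 h), lysis with HCl/SDS, read at 595/690 nm, relative to 100% control. Four to eight culture batches, each in quadruplicate.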
Background: Tetrazolium assays rely on reduction of a dye to a coloured formazan, in cell work by metabolically active cells.

A short description of experiment [3]: Antioxidant activity assessed as DPPH free radical scavenging activity at 0.1 mM measured after 20 to 60 mins. The procedure, abridged:
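DPPH 0.1 mM in absolute ethanol with compound at 0.1 mM final (from DMSO). Absorbance at 517 nm recorded after 20 and 60 min at rt. NDGA as standard.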
(In general: DPPH is a stable violet radical that fades when it is reduced.)

Experiment [4] in a line: Antioxidant activity assessed as superoxide anion scavenging activity at 0.1 mM pH 7.4 after 10 mins by NBT assay. An outline of the steps:
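Superoxide generated by xanthine/xanthine oxidase (0.07 U/mL) in 0.1 M phosphate buffer pH 7.4 containing NBT and compound at 0.1 mM final. After 10 min at rt, absorbance read at 560 nm. Caffeic acid as standard.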

Experiment [5] is described as follows: Antioxidant activity assessed as hydroxyl radical scavenging activity at 0.1 mM measured after 30 mins. The procedure, abridged: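 Hydroxyl radicals from Fe3+/ascorbic acid: EDTA 0.1 mM, Fe3+ 167 μM, DMSO 33 mM, compound 0.1 mM and ascorbic acid 10 mM in 50 mM phosphate buffer pH 7.4. Incubated 37 °C for 30 min, stopped with 17% w/v TCA. Read-out is inhibition of formaldehyde formation, given as % scavenging. Trolox as reference.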

Experiment [6] relates to Mus musculus. The experiment can be described thus: Neuroprotective activity in C57BL/6 mouse model of transient middle cerebral artery occlusion-induced ttransient focal cerebral ischemia assessed decrease in size of ischemic lesion at 2 mg/kg, ip measured after 48 hrs post dose relative to control. More on the design: scale not given: the % may be the effect or the level left. An outline of the steps:
as §1

The nature of experiment [7]: Antioxidant activity assessed as inhibition of linoleic acid peroxidation activity at 10 uL. More on the design: scale not given: the % may be the effect or the level left. An outline of the steps: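 AAPH-initiated peroxidation of sodium linoleate dispersion (16 mM, 10 μL) in 0.05 M phosphate buffer pH 7.4 at 37 °C under air. Initiator was 50 μL of 40 mM AAPH, with 10 μL compound added. Conjugated diene hydroperoxide followed at 234 nm. Trolox as reference.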

For `COc1ccc2nc(Cl)c(/C=[N+](\[O-])C(C)(C)C)cc2c1`, the Activity in the experiment with Mus musculus [1] amounted to 11.8%; in experiment [3], 4%; in experiment [4] it was 5%; in experiment [5], 100%; with Mus musculus [6] it was 44%; in experiment [7] it was 22%. Also, the viability at 10 µM in experiment [2] was found to be 52%.
